For data set [1], the system named is mouse xenograft models of human MM. Particulars: cited from earlier work.
For data set [2] the following is noted: cited from earlier work; for maximal plasma concentration: humans, 800 mg EGCG supplements.
For data set [3] the following is noted: cited from earlier work.
For the next data set, the system named is glioblastoma cell line. To be noted: 20 μM EGCG, 20 nM bortezomib; cited from earlier work.
Data set [4] has as its target T1, 20S proteasome (Homo sapiens, UniProt P28074).
T1 sequence (P28074 60-263): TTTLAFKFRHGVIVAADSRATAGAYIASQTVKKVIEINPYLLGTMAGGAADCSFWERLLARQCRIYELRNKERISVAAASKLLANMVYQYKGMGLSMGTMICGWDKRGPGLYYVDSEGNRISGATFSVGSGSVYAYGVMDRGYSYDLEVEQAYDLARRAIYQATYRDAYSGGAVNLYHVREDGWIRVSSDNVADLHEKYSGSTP
Nature of the data set: 20S proteasome activity in xenograft tumors, enzymatic assay. Type of data set: in vivo. In a few lines:
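CWR22 human prostate tumor fragments were implanted subcutaneously by trocar in the flank of male CB-17 SCID mice aged 5–8 weeks. Tumor-bearing mice received an IV dose of the test compound. At 4 h, tumors were collected and 20S proteasome activity was measured by an enzymatic assay. Inhibition is expressed as a mean percentage relative to vehicle-treated controls.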

Data set [5] concerns the target T2, 20S proteasome (Mus musculus, UniProt O55234).
T2 sequence (O55234 60-264): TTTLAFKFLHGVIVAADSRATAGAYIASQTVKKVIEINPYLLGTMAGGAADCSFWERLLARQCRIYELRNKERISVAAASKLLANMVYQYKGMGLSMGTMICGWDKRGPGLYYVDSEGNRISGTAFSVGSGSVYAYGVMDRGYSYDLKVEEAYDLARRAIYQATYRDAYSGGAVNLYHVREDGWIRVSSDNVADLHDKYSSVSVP
Briefly: 20S proteasome activity in blood, enzymatic assay. Type of data set: in vivo, mice. Particulars: for inhibition at 0.8 mg/kg: mouse. Put shortly: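 20S proteasome activity in blood measured by an enzymatic assay on samples taken 4 h after dosing. Schedules were bortezomib 0.8 mg/kg IV, EGCG 50 mg/kg IV alone, EGCG 50 mg/kg IV then bortezomib 2 min later, or EGCG 50 mg/kg SC then bortezomib 30 or 60 min later. Inhibition expressed relative to vehicle controls.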

The test system of data set [6] is CWR22 human prostate xenograft tumors. Nature of the data set: In vivo antitumor activity. On the set-up: species or system mice. Put shortly: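 Male CB-17 SCID mice aged 5–8 weeks implanted SC in the flank (trocar) with CWR22 fragments; randomised at 150–250 mm3 (n = 9/group). EGCG 50 mg/kg IV or SC BIW for 7 doses; ascorbic acid 40 or 500 mg/kg PO QD for 22 days; vehicle 0.9% saline. Calipers BIW; volume = 0.5 × length × width². TGI from mean volumes versus control on day 22 or 25.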

The subject of a further data set is MM cell lines. To be noted: 10 nM bortezomib, several MM cell lines; cited from earlier work.
Data set [7] relates to phospho-β-catenin (Ser33/Ser37/Thr41), GADD34 and ATF3. Briefly: Western blot of xenograft tumors for proteasome substrate and ER stress markers. The data set is classed as in vivo, human. Particulars: 4 h. In a few lines:
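CWR22 xenograft tumours harvested 4 h after dosing with bortezomib 0.8 mg/kg IV, EGCG 50 mg/kg IV, or EGCG (IV, then bortezomib 2 min later; SC, then bortezomib 30 or 60 min later). Western blots probed for phospho-β-catenin (Ser33/Ser37/Thr41), GADD34 and ATF3, compared with vehicle controls.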
For orientation: Immunoblotting shows a protein as a band on a membrane.

Data set [8] in a line: Pharmacokinetics of EGCG in mice. The data set is classed as in vivo. Particulars: for Cmax: read-out: mean Cmax. In a few lines:
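Naïve female nude or male CB-17 SCID mice aged 5–8 weeks given EGCG in 0.9% saline: PO 50, IV 50 and 100, or SC 50 mg/kg. Cardiac blood taken under CO2 from 5 min to 48 h; EDTA plasma stabilised 1:1 with ascorbic acid/EDTA, stored at −80°C, assayed by LC/MS/MS. Concentrations at bortezomib dosing times projected from these profiles.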

For a further data set, the system named is RPMI-8226 cells. Briefly: Bortezomib–EGCG combination matrix, ATP luminescence cell viability. Type of data set: cell-based, human.
The conditions of data set [9]: cited from earlier work. This is another data set of the same source.
The test system of another data set is RPMI8226 cells. To be noted: cited from earlier work.
The conditions of data set [10]: humans, oral dose of 1,250 mg; cited from earlier work.
Data set [11] in a line: Pharmacokinetics of ascorbic acid. Type of data set: in vivo, mice. To be noted: for Cmax / Tmax: male, CB-17 SCID, mouse, po. Put shortly: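 Male CB-17 SCID mice bearing CWR22 tumours (naïve mice also sampled) given ascorbic acid 40 or 500 mg/kg PO in 0.9% saline. Cardiac blood taken at 0.5–6 h into lithium heparin; plasma stabilised 1:1 with 10% metaphosphoric acid, stored at −80°C. LC/MS/MS in negative ion MRM mode (m/z 175.0/114.8).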

The conditions of data set [12]: human plasma, within an hour post-dose; cited from earlier work.
Setting [13] is: iv, read-out: mean 20S proteasome inhibition.

Values joined by “and” are separate entries in the source; they are usually repeats but may differ in a detail not shown here. Equal values may be shown once. Read-outs that look alike come from different tables or passages of the source. Peptide text beside a SMILES is read from it. * marks the point of attachment. Cbz = O=C(OCc1ccccc1)* Bounds are passed on as bounds.

Turning to `O=C(O[C@@H]1Cc2c(O)cc(O)cc2O[C@@H]1c1cc(O)c(O)c(O)c1)c1cc(O)c(O)c(O)c1` [EGCG, epigallocatechin gallate], the “effect on the antitumor effects of bortezomib” value in data set [1] (oral EGCG 25 or 50 mg/kg, bortezomib i.p. 0.5 mg/kg) is on record as “inhibits the antitumor effects”. Moreover, the “EGCG concentration measured clinically” value in data set [2] (humans taking EGCG supplements) is 0.6 to 3 µM. The maximal plasma concentration result in data set [2] (taken after fasting) is “approximately 3 μM and 1,522 ng/ml”; in [2] (taken with food), “approximately 0.6 μM and 294 ng/ml”; in [8] (oral dosing 50 mg/kg), below 0.1 µM. The plasma concentration entry in data set [3] (50 mg/kg EGCG administered intragastrically, at 50 min) is “approximately 60 nM”. Besides, in data set [3] (mice, oral dosing of 50 and 80 mg/kg), the maximal plasma concentrations was 0.06 to 0.28 µM. Also, the “effect on proteasome inhibition by bortezomib” value in the data set with glioblastoma cell line is “blocked proteasome inhibition”. The “inhibition of proteasome activity compared with vehicle controls” value against 20S proteasome [4] (tumor, EGCG 50 mg/kg IV alone, 4 h (Fig. 4a)) is “No inhibition”; against 20S proteasome [5] (blood, EGCG 50 mg/kg IV alone, 4 h (Fig. 4a)) it was “No inhibition”. Moreover, the TGI in data set [6] (EGCG 50 mg/kg IV BIW alone) is −15.3%; in data set [6] (EGCG 50 mg/kg SC BIW single agent) it was 3.6%. The “EGCG concentrations that antagonized the cytotoxic effect of bortezomib” value in the data set on MM cell lines was at least 2.5 µM. Besides, the “levels of phospho-β-catenin, GADD34, and ATF3” value in data set [7] (EGCG 50 mg/kg IV on its own) is “does not change levels”. Besides, the “Projected plasma concentration of EGCG at the time of bortezomib dosing” value in data set [8] (50 mg/kg IV EGCG, 2 min interval) was 224 µM; in [8] (50 mg/kg SC EGCG, 30 min interval), 11 to 16 µM; in data set [8] (50 mg/kg SC EGCG, 60 min interval), 4 to 8 µM. For the same compound, in data set [8] (IV and SC dosing at 50 mg/kg), the “time plasma concentration remained higher than 3 μM” value is around 2 h. In [8] (SC 50 mg/kg), the “maximal EGCG concentration” value is above 25 µM. The EGCG plasma concentration in data set [8] (SC 50 mg/kg, 30 min post-dose, first study) was 16.2 µM; in [8] (SC 50 mg/kg, 30 min post-dose, second study) it was 11.3 µM; in data set [8] (SC 50 mg/kg, 1 h post-dose, first study) it was 8.4 µM; in [8] (SC 50 mg/kg, 1 h post-dose, second study), 3.9 µM; in [8] (SC 50 mg/kg, 2 h post-dose, first study) it was 2.8 µM; in data set [8] (SC 50 mg/kg, 2 h post-dose, second study), 2.5 µM. The “mean plasma Tmax” value is 0.083 h in [8] (SC 50 mg/kg, naïve male CB17 SCID mice, both studies) and 0.5 h in data set [8] (single oral dose 50 mg/kg, naïve female nude mice). For the same compound, in [8] (after IV dosing (50 and 100 mg/kg), within 30 min of dosing), the “plasma levels of EGCG” value is below 20 µM. In addition, the Cmax (commonly the maximum level reached in the sampled fluid or tissue) in data set [8] (SC 50 mg/kg, naïve male CB17 SCID mice, first study) worked out at 33.7 µM; in data set [8] (SC 50 mg/kg, naïve male CB17 SCID mice, second study) it was 26 µM. For the same compound, the “antagonism of 40 nM bortezomib” value in the data set with RPMI-8226 cells (EGCG 3.8 μM) was “no antagonism”. Besides, the “cytotoxicity of EGCG on its own” value in the data set on RPMI-8226 cells (EGCG 100 μM) was “cytotoxic”. The “impact on the cytotoxicity of bortezomib” value in the data set on RPMI-8226 cells (EGCG concentrations of up to 0.4 μM) is on record as “no impact”. Moreover, in the data set with RPMI-8226 cells (RPMI8226 cell viability), the “EGCG concentration required for a substantial shift in the potency of bortezomib” value is above 1000 nM.
For the compound `CC(C)C[C@@H](C=O)NC(=O)[C@H](CC(C)C)NC(=O)[C@H](CC(C)C)NC(=O)OCc1ccccc1` [MG-132] (Cbz-Leu-Leu-Leu-aldehyde), the “effect of EGCG on the proteasome inhibitor” value in data set [9] is “has no effect”.
As for `CC(C)C[C@H](NC(=O)[C@H](CC(C)C)NC(=O)[C@H](CC(C)C)NC(=O)OCc1ccccc1)B(O)O` [MG-262], the “effect of EGCG on the proteasome inhibitor” value in data set [9] is “antagonizes”.
In the case of `O=C1O[C@H]([C@@H](O)CO)C(O)=C1O` [ascorbic acid], the “effect on the antitumor effects of bortezomib” value in data set [1] (oral vitamin C 40 mg/kg/day, bortezomib IV 0.1 mg/kg) was “inhibits the antitumor effects”. Also, the “antagonism of the activity of bortezomib” value in the data set with RPMI8226 cells (30 μM ascorbic acid, 5 and 10 nM bortezomib) is reported as “partially antagonized”; in the data set on RPMI8226 cells (250 μM ascorbic acid, 5–10 nM bortezomib) it was “nearly complete antagonism”. Further, the maximal concentrations result in data set [10] is “approximately 150 μM”. The TGI in data set [6] (ascorbic acid 40 mg/kg PO QD alone) is −24.4%; in [6] (ascorbic acid 500 mg/kg PO QD alone), −15.5%. Besides, the Cmax was determined as 72.8 µM in data set [11] (plasma, 40 mg/kg) and 193 µM in data set [11] (plasma, 500 mg/kg). Moreover, the Tmax (commonly the time from dosing to the highest level) in [11] (plasma, 40 mg/kg) was determined as 4 h; in [11] (plasma, 500 mg/kg), 2 h. Besides, the “time elevated plasma level above endogenous is maintained” value in data set [11] (oral dosing 40 and 500 mg/kg) was “at least 6 h”. The “levels of endogenous ascorbic acid” value in [11] (plasma, naïve or CWR22 tumor-bearing male CB-17 SCID mice) is 48.3 to 59.2 µM.
For the compound `CC(C)C[C@H](NC(=O)[C@H](Cc1ccccc1)NC(=O)c1cnccn1)B(O)O` [bortezomib, reference compound], the “drop of plasma concentrations” value in data set [12] is recorded as “more than 10 fold”. The figures for the inhibition at 0.8 mg/kg on 20S proteasome [4] (setting [13]), on 20S proteasome [5] (setting [13]) and on 20S proteasome [5] (read-out: mean proteasome inhibition) were 52%, 44% and 59%, respectively. For the same compound, the TGI is 62.8% in data set [6] (bortezomib 0.8 mg/kg IV BIW alone, vitamin C study (Fig. 5b)) and 53.9–58.9% in [6] (bortezomib 0.8 mg/kg IV BIW single agent, across EGCG studies, versus control). Also, in data set [7] (bortezomib 0.8 mg/kg IV), the “levels of phospho-β-catenin, GADD34, and ATF3 compared with vehicle controls” value is recorded as “elevated levels”. Moreover, the “effect of EGCG on the proteasome inhibitor” value in data set [9] is on record as “antagonizes”. In addition, the “increase in the IC50 of bortezomib” value in the data set on RPMI-8226 cells (3.8 μM EGCG versus no EGCG) is 2.5 fold. The IC50 – broadly, the midpoint of a concentration-inhibition curve – with RPMI-8226 cells (read-out: Btz IC50, RPMI-8226 cells, 48 h, EGCG 425 nM (0.4 μM)) came to 7 nM.
On to `Cc1c(O)cccc1C(=O)N[C@@H](CSc1ccccc1)[C@H](O)CN1C[C@H]2CCCC[C@H]2C[C@H]1C(=O)NC(C)(C)C` [nelfinavir], for which, in data set [9], the “effect of EGCG on the proteasome inhibitor” value was “has no effect”.
